Results from ChEMBL document CHEMBL4145525, “Machine learning prioritizes synthesis of primaquine ureidoamides with high antimalarial activity and attenuated cytotoxicity” (Eur J Med Chem, 2018).

Columns and labels:
MCF7 [1] = assay: Cytotoxicity against human MCF7 cells assessed as growth inhibition at 10 uM cotreated with G6PD inhibitor 6-AN after 72 hrs by MTT assay; type: cell-based; details: mcf7, 72 h
Method in brief: (§1)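 Adherent cells seeded at 2×10^4–4×10^4 cells/well and left 24 h, then treated with compound alone or together with 6-aminonicotinamide (always 10 µM, used to mimic G6PD deficiency). Final DMSO <0.2%. Growth measured by MTT after 72 h and expressed as percentage growth relative to untreated cells.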

A2780 = assay: Cytotoxicity against human A2780 cells assessed as growth inhibition after 72 hrs by MTT assay; type: cell-based; details: A2780, 72 h
Method in brief: (§2)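 Monolayers grown in DMEM or RPMI-1640 with 10% FBS, 2 mM L-glutamine and penicillin/streptomycin at 37 °C, 5% CO2. Seeded at 2×10^4–4×10^4 cells/well and attached for 24 h. Five serial 10-fold dilutions added, final DMSO <0.2%. MTT read-out at 72 h; percentage growth calculated. IC50 by linear interpolation between concentrations bracketing 50% growth; at least two biological replicates.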

MCF7 [2] = assay: Cytotoxicity against human MCF7 cells assessed as growth inhibition after 72 hrs by MTT assay; type: cell-based; details: MCF7, 72 h; method in brief: as §2
NCI-H460 [3] = assay: Cytotoxicity against human NCI-H460 cells assessed as growth inhibition after 72 hrs by MTT assay; type: cell-based; details: NCI-H460, 72 h; method in brief: as §2
Plasmodium falciparum = assay: Antiplasmodial activity against erythrocytic stage of Plasmodium falciparum NF54 assessed as reduction in [3H]hypoxanthine incorporation after 48 hrs by liquid scintillation counting method; type: functional, organism-based
Method in brief: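 Asexual blood-stage NF54 grown in hypoxanthine-free RPMI 1640 with HEPES, NaHCO3, neomycin and Albumax, using washed human A+ erythrocytes at 2.5% hematocrit and 0.3% parasitemia. Compounds were made as 10 mg/ml DMSO stocks and run as eleven 3-fold dilutions, 100 to 0.002 µg/ml. Incubation at 37 °C in 4% CO2, 3% O2, 93% N2. After 48 h, 0.5 µCi 3H-hypoxanthine was added for a further 24 h, then harvested and scintillation counted. IC50 by linear interpolation of sigmoidal curves; averages of 2–3 independent experiments.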

NCI-H460 [4] = assay: Cytotoxicity against human NCI-H460 cells assessed as growth inhibition at 10 uM cotreated with G6PD inhibitor 6-AN after 72 hrs by MTT assay; type: cell-based; details: nci-h460, 72 h; method in brief: as §1
[5] = Selectivity index, ratio of IC50 for rat L6 cells to IC50 for erythrocytic stage of Plasmodium falciparum NF54; type: toxicity; details: read-out: Ratio IC50
Method in brief: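 Ratio of the L6 cytotoxicity IC50 to the IC50 against P. falciparum NF54.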

L6 = assay: Cytotoxicity against rat L6 cells assessed as reduction in cell viability after 70 hrs by Alamar blue assay; type: cell-based; details: L6, 70 h
Method in brief: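 L6 rat skeletal myoblasts were plated at 4000 cells/well in RPMI 1640 with L-glutamine and 10% FBS. Eleven 3-fold drug dilutions, 100 to 0.002 µg/ml. After 70 h, Alamar Blue was added for 2 h and fluorescence read (ex 536 nm, em 588 nm). IC50 by linear interpolation from sigmoid dose-inhibition curves.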

[6] = Cytotoxicity against human MCF7 cells assessed as cell growth at 10 uM cotreated with G6PD inhibitor 6-AN after 72 hrs by MTT assay relative to control; type: cell-based; method in brief: as §1
[7] = Safety index, ratio of compound IC50 to primaquine IC50 for rat L6 cells; type: ADME, cell-based; details: read-out: Ratio IC50
HL-60 = assay: Cytotoxicity against human HL60 cells assessed as growth inhibition after 72 hrs by MTT assay; type: cell-based; details: HL-60, 72 h
SW-620 = assay: Cytotoxicity against human SW620 cells assessed as growth inhibition after 72 hrs by MTT assay; type: cell-based; details: SW-620, 72 h; method in brief: as §2
K562 = assay: Cytotoxicity against human K562 cells assessed as growth inhibition after 72 hrs by MTT assay; type: cell-based; details: K562, 72 h
CAPAN-1 = assay: Cytotoxicity against human Capan1 cells assessed as growth inhibition after 72 hrs by MTT assay; type: cell-based; details: CAPAN-1, 72 h
Method in brief: (§3)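 Cells cultured in DMEM or RPMI-1640 with 10% FBS, 2 mM L-glutamine and antibiotics at 37 °C, 5% CO2. Seeded at 2×10^4–4×10^4 cells/well and attached for 24 h before five serial 10-fold compound dilutions, final DMSO <0.2%. MTT at 72 h. IC50 interpolated between the two concentrations flanking 50% growth inhibition; single experiment.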

HCT-116 = assay: Cytotoxicity against human HCT116 cells assessed as growth inhibition after 72 hrs by MTT assay; type: cell-based; details: HCT-116, 72 h; method in brief: as §3
[8] = Cytotoxicity against human MCF7 cells assessed as cell growth at 10 uM after 72 hrs by MTT assay relative to control; type: cell-based; details: read-out: Activity; method in brief: as §1

Row | IC50 (Plasmodium falciparum) [µM] | SMILES | growth inhibition (GI) (MCF7 [1]) | IC50 (A2780) [µM] | IC50 (MCF7 [2]) [µM] | IC50 (NCI-H460 [3]) [µM] | growth inhibition (GI) (NCI-H460 [4]) | selectivity ratio [5] | IC50 (L6) [µM] | viability at 72 h, 10 µM [6] [%] | selectivity ratio [7] | IC50 (HL-60) [µM] | IC50 (SW-620) [µM] | IC50 (K562) [µM] | IC50 (CAPAN-1) [µM] | IC50 (HCT-116) [µM] | viability at 72 h, 10 µM [8] [%]
1 | 1.9 to 2.2 | COc1ccc(C(=NNC(=O)NNC(=O)NCCCC(C)Nc2cc(OC)cc3cccnc23)c2ccc(OC)cc2)cc1 (stereo unspecified) | Toxic | 0.06 | 0.9 to 1 | 5 | Toxic | 61.9 | 136 |  |  |  |  |  |  |  | 
2 | 1.2 | COc1cc(NC(C)CCCNC(=O)NNC(=O)NCCNC(c2ccccc2)(c2ccccc2)c2ccccc2)c2ncccc2c1 (stereo unspecified) | Toxic | 1 | 3 | 3 | Toxic | > 83.3 | > 100 |  |  |  |  |  |  |  | 
3 | 2.3 to 2.4 | COc1ccc(C(=NNC(=O)NCCCC(C)Nc2cc(OC)cc3cccnc23)c2ccc(OC)cc2)cc1 (stereo unspecified) | Toxic | 1 | 2.8 to 3 | > 100 | Toxic | 78.3 | > 180 |  |  |  |  |  |  |  | 
4 | 1.4 | COc1cc(NC(C)CCCNC(=O)NC(C(=O)NC(c2ccccc2)c2ccccc2)c2ccc(Cl)cc2)c2ncccc2c1 (stereo unspecified) |  | > 100 | > 100 | > 100 |  | > 114 | > 160 | 65 | 2.7 | > 100 | 6 | > 100 | > 100 | > 100 | 80
5 | 3.4 | COc1cc(NC(C)CCCNC(=O)NC(CC(C)C)C(=O)NC(c2ccccc2)c2ccccc2)c2ncccc2c1 (stereo unspecified) | Non-Toxic | 36 | > 100 | > 100 | Non-Toxic | > 50 | > 170 |  |  | > 100 | > 100 | > 100 | > 100 | > 100 | 
6 | 3 | COc1cc(NC(C)CCCNC(=O)NC(C(=O)NC(c2ccccc2)c2ccc(Cl)cc2)c2ccccc2)c2ncccc2c1 (stereo unspecified) | Non-Toxic | > 100 | > 100 | > 100 | Non-Toxic | > 53.3 | > 160 |  |  | > 100 | > 100 | > 100 | > 100 | > 100 | 
7 | 1.8 | COc1cc(NC(C)CCCNC(=O)NC(C(=O)NC(c2ccccc2)c2ccc(Cl)cc2)c2ccc(Cl)cc2)c2ncccc2c1 (stereo unspecified) |  | 14 | > 100 | > 100 | Non-Toxic | > 83.3 | > 150 | 76 | 2.5 | > 100 | > 100 | > 100 | > 100 | > 100 | 93
8 | 6.5 | COc1cc(NC(C)CCCNC(=O)NC(C(=O)N(C)C(c2ccccc2)c2ccccc2)c2ccccc2)c2ncccc2c1 (stereo unspecified) |  |  | > 100 | 64 |  | > 21.5 | > 140 |  |  | > 100 | > 100 | > 100 | > 100 | > 100 | 

Row | SMILES | IC50 (Plasmodium falciparum) [µM] | growth inhibition (GI) (MCF7 [1]) | IC50 (A2780) [µM] | IC50 (MCF7 [2]) [µM] | IC50 (NCI-H460 [3]) [µM] | growth inhibition (GI) (NCI-H460 [4]) | selectivity ratio [5] | IC50 (L6) [µM] | viability at 72 h, 10 µM [6] [%] | selectivity ratio [7] | IC50 (HL-60) [µM] | IC50 (SW-620) [µM] | IC50 (K562) [µM] | IC50 (CAPAN-1) [µM] | IC50 (HCT-116) [µM] | viability at 72 h, 10 µM [8] [%]
9 | COc1cc(NC(C)CCCN)c2ncccc2c1 (stereo unspecified) [PRIMAQUINE PHOSPHATE] | 1.5 |  | 5 | 5 | 10 |  | 39.7 | 59.5 |  |  | 11.4 | 14 | 12 | 14.2 | 44.2 | 25
